We go through three molecules from ChEMBL document CHEMBL3525931, “Stereoselective interaction of pantoprazole with ABCG2. II. In vitro flux analysis” (Drug Metab Dispos, 2012).

The nature of data set [1]: Permeability surface area for passive diffusion in MDCK2 cells assessed as transport at 3 to 200 uM after 0.5 to 1 hrs by HPLC method. It counts as ADME, cell-based, Canis lupus familiaris. Particulars: dog, mdck-ii. The procedure, abridged:
(§1)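 PS_D (passive diffusion) derived from observed permeability of single PAN isomers across empty-vector (pcDNA3.1) MDCKII monolayers (TEER >200 Ω·cm²). Both A→B and B→A directions in serum-free Opti-MEM I at 37°C, with [3H]mannitol as paracellular marker. Receiver sampled at 0.5 and 1 h, PAN measured by HPLC-UV. PS_D calculated from a three-compartment model equation at each donor concentration.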

A short description of data set [2]: Permeability surface area for passive diffusion in MDCK2 cells assessed as transport at 10 uM after 0.5 to 1 hrs by HPLC method. The data set is classed as ADME, cell-based, Canis lupus familiaris. The note with it: dog, mdck-ii. Summed up:
as §1

Data set [3] in a line: Permeability surface area for passive diffusion in MDCK2 cells assessed as transport at 3 uM after 0.5 to 1 hrs by HPLC method. It counts as ADME, cell-based, Canis lupus familiaris. The note with it: dog, mdck-ii. Summed up: as §1
A short description of data set [4]: Permeability surface area for passive diffusion in MDCK2 cells assessed as transport at 30 uM after 0.5 to 1 hrs by HPLC method. It counts as ADME, cell-based, Canis lupus familiaris. The note with it: dog, mdck-ii. The procedure, abridged:
as §1

Data set [5] can be described thus: Permeability surface area for passive diffusion in MDCK2 cells assessed as transport at 50 uM after 0.5 to 1 hrs by HPLC method. The data set is classed as ADME, cell-based, Canis lupus familiaris. The note with it: dog, mdck-ii. The procedure, abridged: as §1
A short description of data set [6]: Permeability surface area for passive diffusion in MDCK2 cells assessed as transport at 200 uM after 0.5 to 1 hrs by HPLC method. The data set is classed as ADME, cell-based, Canis lupus familiaris. Particulars: dog, mdck-ii. The procedure, abridged: as §1
Substrate in data set [7]: COc1ccnc(C[S@@+]([O-])c2nc3cc(OC(F)F)ccc3[nH]2)c1OC
Kind of data set: (§2) Drug transport in MDCK2 cells expressing rat ABCG2 assessed as ABCG2-mediated transport by HPLC method. The data set is classed as ADME, cell-based, MDCK-II. The procedure, abridged:
(§3)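 Kinetics came from the same Transwell bidirectional flux runs in rat Abcg2- or human ABCG2-MDCKII, with donor 3–200 μM single isomer. Cellular concentrations were predicted from a three-compartment model using PS_D from mock cells and PS_PC from mannitol. Apparent apical efflux permeability was fitted against predicted cellular concentration by saturable kinetics to give K_M and T_max.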

Substrate in data set [8]: COc1ccnc(C[S@+]([O-])c2nc3cc(OC(F)F)ccc3[nH]2)c1OC
Described as §2. The data set is classed as ADME, cell-based, MDCK-II. The procedure, abridged: as §3

Substrate in data set [9]: COc1ccnc(C[S@@+]([O-])c2nc3cc(OC(F)F)ccc3[nH]2)c1OC
Kind of data set: (§4) Drug transport in MDCK2 cells expressing human ABCG2 assessed as ABCG2-mediated transport by HPLC method. The data set is classed as ADME, cell-based, MDCK-II. The procedure, abridged:
as §3

Substrate in data set [10]: COc1ccnc(C[S@+]([O-])c2nc3cc(OC(F)F)ccc3[nH]2)c1OC
The description is as §4. It counts as ADME, cell-based, MDCK-II. Summed up: as §3

As to `COc1ccnc(C[S+]([O-])c2nc3ccc(OC(F)F)cc3[nH]2)c1OC` (racemic) [PANTOPRAZOLE], the Papp was found to be 244 uL/hr/cm2 in [1]; 242 uL/hr/cm2 in data set [2]; 231 uL/hr/cm2 in data set [3]; 226 uL/hr/cm2 in data set [4]; 251 uL/hr/cm2 in [5]; 271 uL/hr/cm2 in data set [6].

B1: Broad substrate specificity ATP-binding cassette transporter ABCG2 (Rattus norvegicus) (protein)
chain: MSSSNDHVLVPMSQRNKNGLPGMSSRGARTLAEGDVLSFHHITYRVKVKSGFLVRKTAEKEILSDINGIMKPGLNAILGPTGGGKSSLLDVLAARKDPRGLSGDVLINGAPQPANFKCSSGYVVQDDVVMGTLTVRENLQFSAALRLPKAMKTHEKNERINTIIKELGLDKVADSKVGTQFTRGISGGERKRTSIGMELITDPSILFLDEPTTGLDSSTANAVLLLLKRMSKQGRTIIFSIHQPRYSIFKLFDSLTLLASGKLMFHGPAQKALEYFASAGYHCEPYNNPADFFLDVINGDSSAVMLNRGEQDHEANKTEEPSKREKPIIENLAEFYINSTIYGETKAELDQLPVAQKKKGSSAFREPVYVTSFCHQLRWIARRSFKNLLGNPQASVAQLIVTVILGLIIGALYFGLKNDPTGMQNRAGVFFFLTTNQCFTSVSAVELFVVEKKLFIHEYISGYYRVSSYFFGKLVSDLLPMRFLPSVIYTCILYFMLGLKRTVEAFFIMMFTLIMVAYTASSMALAIAAGQSVVSVATLLMTISFVFMMLFSGLLVNLRTIGPWLSWLQYFSIPRYGFTALQHNEFLGQEFCPGLNVTMNSTCVNSYTICTGNDYLINQGIDLSPWGLWRNHVALACMIIIFLTIAYLKLLFLKKYS
In the case of B1, the figures for the Km in [7] and in data set [8] were 1.85 µM and 0.25 µM, respectively.

B2: Broad substrate specificity ATP-binding cassette transporter ABCG2 (Homo sapiens) (protein)
chain: MSSSNVEVFIPVSQGNTNGFPATASNDLKAFTEGAVLSFHNICYRVKLKSGFLPCRKPVEKEILSNINGIMKPGLNAILGPTGGGKSSLLDVLAARKDPSGLSGDVLINGAPRPANFKCNSGYVVQDDVVMGTLTVRENLQFSAALRLATTMTNHEKNERINRVIQELGLDKVADSKVGTQFIRGVSGGERKRTSIGMELITDPSILFLDEPTTGLDSSTANAVLLLLKRMSKQGRTIIFSIHQPRYSIFKLFDSLTLLASGRLMFHGPAQEALGYFESAGYHCEAYNNPADFFLDIINGDSTAVALNREEDFKATEIIEPSKQDKPLIEKLAEIYVNSSFYKETKAELHQLSGGEKKKKITVFKEISYTTSFCHQLRWVSKRSFKNLLGNPQASIAQIIVTVVLGLVIGAIYFGLKNDSTGIQNRAGVLFFLTTNQCFSSVSAVELFVVEKKLFIHEYISGYYRVSSYFLGKLLSDLLPMRMLPSIIFTCIVYFMLGLKPKADAFFVMMFTLMMVAYSASSMALAIAAGQSVVSVATLLMTICFVFMMIFSGLLVNLTTIASWLSWLQYFSIPRYGFTALQHNEFLGQNFCPGLNATGNNPCNYATCTGEEYLVKQGIDLSPWGLWKNHVALACMIVIFLTIAYLKLLFLKKYS
As to B2, the figures for the Km in data set [9] and in [10] were 5.32 µM and 0.59 µM, respectively.
